Reference: ChEMBL document CHEMBL3826882, “Discovery of 1-((2R,4aR,6R,7R,7aR)-2-Isopropoxy-2-oxidodihydro-4H,6H-spiro[furo[3,2-d][1,3,2]dioxaphosphinine-7,2'-oxetan]-6-yl)pyrimidine-2,4(1H,3H)-dione (JNJ-54257099), a 3'-5'-Cyclic Phosphate Ester Prodrug of 2'-Deoxy-2'-Spirooxetane Uridine Triphosphate Useful for HCV Inhibition” (J Med Chem, 2016)

Columns and labels:
Hepatocyte [1] = test: Drug metabolism in rat primary hepatocyte supernatant assessed as 1-((4R,5R,7R,8R)-8-hydroxy-7-(hydroxymethyl)-1,6-dioxaspiro[3.4]octan-5-yl)pyrimidine-2,4(1H,3H)-dione formation at 2 to 62.5 uM after 4 to 24 hrs using radiolabeled compound by HPLC analysis; type: ADME, cell-based; settings: hepatocytes
How it was run: (§1)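 Fresh primary hepatocyte cultures incubated with tritiated prodrug (5'-[3H]) at 2 and 62.5 µM for 4 and 24 h. Supernatants taken after protein precipitation and profiled by HPLC with radioactivity detection. Cell lysates profiled for metabolites by radio-LC. Cyclic monophosphate also measured by LC/MS/MS.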

Hepatocyte [2] = test: Drug metabolism in rat primary hepatocyte supernatant assessed as 1-[(4aR,6R,7R,7aR)-2-hydroxy-2-oxidodihydro-4H-spiro[furo[3,2-d][1,3,2]dioxaphosphinine-7,2'-oxetan]-6-yl]pyrimidine-2,4(1H,3H)-dione formation at 2 to 62.5 uM after 4 to 24 hrs using radiolabelled compound by HPLC analysis; type: ADME, cell-based; settings: hepatocytes; how it was run: as §1
Hepatocyte [3] = test: Drug metabolism in human primary hepatocyte supernatant assessed as 1-[(4aR,6R,7R,7aR)-2-hydroxy-2-oxidodihydro-4H-spiro[furo[3,2-d][1,3,2]dioxaphosphinine-7,2'-oxetan]-6-yl]pyrimidine-2,4(1H,3H)-dione formation at 2 to 62.5 uM after 4 to 24 hrs using radiolabelled compound by HPLC analysis; type: ADME, cell-based; settings: hepatocytes; how it was run: as §1
Hepatocyte [4] = test: Drug metabolism in rat primary hepatocytes assessed as 1-[(4aR,6R,7R,7aR)-2-hydroxy-2-oxidodihydro-4H-spiro[furo[3,2-d][1,3,2]dioxaphosphinine-7,2'-oxetan]-6-yl]pyrimidine-2,4(1H,3H)-dione formation at 2 to 62.5 uM after 24 hrs using radiolabelled compound by LC-MS/MS analysis; type: ADME, cell-based; how it was run: as §1
Hepatocyte [5] = test: Prodrug conversion in human primary hepatocytes assessed as 2'-deoxy-2'-spirooxetane uridine triphosphate level per million cells at 62.5 uM after 4 hrs using radiolabelled compound by LC-MS/MS analysis; type: ADME, cell-based
How it was run: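 Study A: fresh primary hepatocyte cultures from mouse, rat, dog and human incubated with tritiated prodrug at 2 or 62.5 µM for 4 or 24 h. Triphosphate in cell lysates reported as pmol/million hepatocytes. Duplicate or single measurements.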

[6] = Drug metabolism in dog primary hepatocyte supernatant assessed as 1-((4R,5R,7R,8R)-8-hydroxy-7-(hydroxymethyl)-1,6-dioxaspiro[3.4]octan-5-yl)pyrimidine-2,4(1H,3H)-dione formation at 2 to 62.5 uM after 4 to 24 hrs using radiolabeled compound by HPLC analysis; type: ADME, cell-based, Canis lupus familiaris; settings: hepatocytes
How it was run: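 Study A: primary cultured hepatocytes (mouse, rat, dog, human) incubated with 2 or 62.5 µM 5'-[3H]-labelled prodrug for 4 and 24 h. Cell lysates were analysed for triphosphate. Supernatants were protein-precipitated and profiled by HPLC with radioactivity detection. Cyclic monophosphate was also assessed by LC/MS/MS.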

Mus musculus = test: Half life in homozygous cDNA-uPA chimeric SCID mouse bearing humanized hepatocytes infected with HCV assessed as 2'-deoxy-2'-spirooxetane uridine triphosphate at 50 to 200 mg/kg, po bid administered through gavage for 7 days; type: ADME, organism-based, Hepatocyte; settings: 168 h
Hepatitis C virus [7] = test: Antiviral activity against HCV genotype 3a infected in homozygous cDNA-uPA chimeric SCID mouse bearing humanized hepatocytes assessed as reduction in HCV RNA level in serum administered through oral gavage twice daily daily for 7 days by RT-PCR method; type: functional, organism-based; settings: Hepacivirus hominis, Hepatocyte
How it was run: (§2)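 Male chimeric SCID cDNA-uPA+/+ mice with human hepatocyte liver (≥70% replacement by blood human albumin) and serum HCV RNA >1.0×10^6 copies/mL the week before dosing. Oral gavage for 7 days in 20% HP-β-CD, 50-200 mg/kg QD or BID. Serum sampled pre-dose on days 1, 2, 3, 5 and 7. Real-time PCR; mean change in log10 copies/mL, day 7 vs day 1 pre-dose.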

Liver [8] = test: Cmax in mouse liver assessed as 2'-deoxy-2'-spirooxetane uridine triphosphate at 50 mg/kg, po; type: ADME, organism-based; set-up: dose 50 mg/kg, route oral; settings: in vivo
[9] = Prodrug conversion in dog cryopreserved hepatocytes assessed as 2'-deoxy-2'-spirooxetane uridine triphosphate level per million cells at 10 uM after 24 hrs by LC-MS/MS analysis; type: ADME, cell-based, Canis lupus familiaris, Hepatocyte
How it was run: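 Plated cryopreserved hepatocytes (study B) incubated with 10 µM unlabeled prodrug for 2, 8 or 24 h. Triphosphate measured in cell lysates and expressed as pmol/million hepatocytes. Quantification limit 2 ng/10^6 cells.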

[10] = Ratio of AUC (0 to last) in mouse liver to AUC (0 to last) in mouse plasma; type: ADME
How it was run: (§3)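 Single oral dose of 50 mg/kg in 20% HP-β-cyclodextrin. Prodrug and triphosphate measured in plasma and liver over time (tlast 6–30 h). Half-life, Cmax, tmax and AUC0-last derived; liver/plasma ratio taken from AUC0-last. Prodrug data pooled from two independent studies.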

Liver [11] = test: Half life in mouse liver assessed as 2'-deoxy-2'-spirooxetane uridine triphosphate at 50 mg/kg, po; type: ADME, organism-based; settings: in vivo; how it was run: as §3
[12] = Half life in rat plasma at 50 mg/kg, po; type: ADME, organism-based; how it was run: as §3
[13] = Cmax in rat plasma at 50 mg/kg, po; type: ADME, organism-based; set-up: dose 50 mg/kg, route oral
[14] = Tmax in mouse liver at 50 mg/kg, po; type: ADME, organism-based
How it was run: (§4)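 Single oral dose of 50 mg/kg formulated in 20% HP-β-cyclodextrin. Prodrug and its triphosphate were measured in plasma and liver (ng/mL or ng/g) over time, and Cmax, tmax, AUC, tlast and t1/2 were derived. For some analytes, data from two independent studies are reported.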

Hepatitis C virus [15] = test: Antiviral activity against HCV genotype 1b infected in human HuH7 cells assessed as inhibition of viral replication after 3 days by luciferase reporter gene assay; type: functional, organism-based, Hepacivirus hominis; settings: Huh-7, 72 h
How it was run: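 HCV 1b subgenomic luciferase replicon (Huh7-luc, clone ET, adaptive mutations E1202G, T1280I, K1846T). 2,500 cells were incubated with compound over a 9-point, 1/4 dilution series for 3 days. Replication was read as luciferase activity.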

[16] = AUC (0 to last) in rat plasma at 50 mg/kg, po; type: ADME, organism-based; set-up: dose 50 mg/kg, route oral, time 0 - last
How it was run: (§5)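 Oral dose 50 mg/kg, formulated in 20% HP-β-cyclodextrin. Prodrug and triphosphate were measured in plasma and liver (ng/mL or ng/g). Parameters derived were Cmax, tmax, AUC0-last, AUC0-inf and t1/2. Some prodrug data come from two independent studies.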

Liver [17] = test: Tlast in dog liver assessed as 2'-deoxy-2'-spirooxetane uridine triphosphate at 50 mg/kg, po; type: ADME, organism-based, Canis lupus familiaris; settings: in vivo; how it was run: as §4
[18] = Tmax in dog liver at 50 mg/kg, po; type: ADME, organism-based, Canis lupus familiaris; how it was run: as §4
Liver [19] = test: AUC (0 to last) in dog liver at 50 mg/kg, po; type: ADME, organism-based, Canis lupus familiaris; settings: in vivo; how it was run: as §5
Hepatitis C virus [20] = test: Antiviral activity against HCV genotype 1a infected in homozygous cDNA-uPA chimeric SCID mouse bearing humanized hepatocytes assessed as change in HCV RNA level in serum at 200 mg/kg, po qd administered through gavage for 7 days by RT-PCR method; type: functional, Hepacivirus hominis, subtype 1a, Hepatocyte; how it was run: as §2
Liver [21] = test: AUC (0 to infinity) in rat liver assessed as 2'-deoxy-2'-spirooxetane uridine triphosphate at 50 mg/kg, po; type: ADME, organism-based; set-up: dose 50 mg/kg, time infinity, route oral; settings: in vivo; how it was run: as §5
Hepatocyte [22] = test: Drug metabolism in human hepatocytes assessed as ((4R,5R,7R,8R)-5-(2,4-dioxo-3,4-dihydropyrimidin-1(2H)-yl)-8-hydroxy-1,6-dioxaspiro[3.4]octan-7-yl)methyl dihydrogen phosphate formation in presence of CYP3A4 inhibitor ritonavir by LC-MS/MS analysis; type: ADME, cell-based
[23] = Tmax in rat plasma at 50 mg/kg, po; type: ADME, organism-based; how it was run: as §4

## [3H]C1O[P@](=O)(OC(C)C)O[C@@H]2[C@@H]1O[C@@H](n1ccc(=O)[nH]c1=O)[C@@]21CCO1 (some centres undefined)
Hepatocyte [1]
  Drug metabolism: metabolite_detected
Hepatocyte [2]
  Drug metabolism: metabolite_detected
Hepatocyte [3]
  Drug metabolism: metabolite_detected
Hepatocyte [4]
  Drug metabolism: metabolite_detected
Hepatocyte [5]
  Drug metabolism: 0.24 pmol
[6]
  Drug metabolism: metabolite_detected

## CC(C)O[P@@]1(=O)OC[C@H]2O[C@@H](n3ccc(=O)[nH]c3=O)[C@@]3(CCO3)[C@@H]2O1
Mus musculus
  t1/2: 3.9 h
Hepatitis C virus [7]
  Activity: Dose-dependent effect
Liver [8]
  Cmax: 13633 ng/g
[9]
  Drug metabolism: < 2 ng
[10]
  Kp: 0.57
Liver [11]
  t1/2: 3.9 h
[12]
  half-life: 4.8 h
[13]
  Cmax: 1290 ng/mL
[14]
  Tmax: 1 h
Hepatitis C virus [15]
  EC50: > 100 µM
[16]
  AUC(0-t): 7330 ng·h/mL
Liver [17]
  Tlast: 24 h
[18]
  Tmax: 1 h
Liver [19]
  AUClast: 35596 ng·h/g
Hepatitis C virus [20]
  Activity: -0.64
Liver [21]
  AUC: 758393 ng·h/g
Hepatocyte [22]
  Drug metabolism: metabolite_notdetected
[23]
  Tmax: 0.5 h
